Experimental findings from ChEMBL document CHEMBL3861962 (Eur J Med Chem, 2016) are described below.

A short description of data set [1]: Drug level in human liver microsomes treated with 4-(1,1,1,2,3,3,3-Heptafluoropropan-2-yl)-N-(6-(2-hydroxyethoxy)-5-(2-methoxyphenoxy)-2,2'-bipyrimidin-4-yl)benzenesulfonamide at 5 uM in presence of NADPH after 30 mins by LC-MS/MS analysis. In kind it is ADME. As to conditions: 0.5 h. The method, boiled down: (§1)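 Substrate at 5 μM final in 100 mM potassium phosphate, pH 7.4, incubated with human liver microsomes or baculovirus-expressed recombinant CYP3A4, 2D6 or 2C9. Reaction started with 1 mM NADPH and run 0, 15 and 30 min at 37 °C. Stopped with ice-cold acetonitrile containing labetalol internal standard, then centrifuged. Supernatant analysed by LC-MS/MS on a C18 column at 40 °C. Blank was enzyme without substrate.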

The target in data set [2] is T1, Cytochrome P450 3A4 (Homo sapiens, UniProt P08684). Briefly: Drug level assessed as human recombinant CYP3A4-mediated compound formation treated with 4-(1,1,1,2,3,3,3-Heptafluoropropan-2-yl)-N-(6-(2-hydroxyethoxy)-5-(2-methoxyphenoxy)-2,2'-bipyrimidin-4-yl)benzenesulfonamide at 5 uM in presence of NADPH after 30 mins by LC-MS/MS analysis. The class given is ADME. The note with it: recombinant enzyme, 0.5 h. The method, boiled down:
as §1

Data set [3] is described as follows: Retention time of the compound. In kind it is physicochemical.
For data set [4], the target named is T1, Cytochrome P450 3A4. Briefly: Drug level assessed as human recombinant CYP3A4-mediated compound formation treated with bosentan at 5 uM in presence of NADPH after 30 mins by LC-MS/MS analysis. The class given is ADME. As to conditions: recombinant enzyme, 0.5 h. The method, boiled down: as §1
Data set [5] is described as follows: Drug level in human liver microsomes treated with bosentan at 5 uM in presence of NADPH after 30 mins by LC-MS/MS analysis. In kind it is ADME. The note with it: 0.5 h. Put shortly: as §1
On the technique in general: Microsomes from liver hold many membrane-bound enzymes, among them those of drug oxidation.

Molecules are shown by their SMILES.

T1 sequence (P08684 whole entry): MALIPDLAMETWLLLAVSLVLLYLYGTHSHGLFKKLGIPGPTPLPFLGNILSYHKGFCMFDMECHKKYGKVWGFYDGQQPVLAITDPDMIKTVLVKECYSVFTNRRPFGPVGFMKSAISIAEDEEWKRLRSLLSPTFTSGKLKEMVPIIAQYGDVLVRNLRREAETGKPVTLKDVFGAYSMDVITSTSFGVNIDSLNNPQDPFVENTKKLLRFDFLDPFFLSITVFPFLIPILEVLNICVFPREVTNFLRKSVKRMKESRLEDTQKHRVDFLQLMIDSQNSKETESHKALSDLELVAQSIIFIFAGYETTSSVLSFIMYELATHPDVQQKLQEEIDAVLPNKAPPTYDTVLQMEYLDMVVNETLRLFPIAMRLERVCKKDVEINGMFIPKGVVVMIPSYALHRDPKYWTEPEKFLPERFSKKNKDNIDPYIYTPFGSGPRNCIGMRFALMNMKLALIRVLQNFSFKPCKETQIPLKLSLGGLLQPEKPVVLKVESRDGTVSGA

As to `O=S(=O)(Nc1nc(-c2ncccn2)nc(OCCO)c1Oc1ccccc1O)c1ccc(C(F)(C(F)(F)F)C(F)(F)F)cc1`, the Drug metabolism entry in data set [1] and in data set [2] was “Metabolite_Detected” in each case. In data set [3], this molecule came in with a Retention_time of 5.27 min.
In data set [3], `CCOc1nc(-c2ncccn2)nc(NS(=O)(=O)c2ccc(C(C)(C)C)cc2)c1Oc1ccccc1O` showed a Retention_time of 5.52 min.
`CC(C)(C)c1ccc(S(=O)(=O)Nc2nc(-c3ncccn3)nc(OCCO)c2Oc2ccccc2O)cc1`: the Drug metabolism result in data set [4] and in data set [5] was “Metabolite_Detected” each time. Moreover, the Retention_time in data set [3] was determined as 4.73 min.
Take `CC(C)(CO)c1ccc(S(=O)(=O)Nc2nc(-c3ncccn3)nc(OCCO)c2Oc2ccccc2O)cc1`: the Drug metabolism entry in data set [4] and in data set [5] was “Metabolite_Detected” each time. For the same molecule, in data set [3], the Retention_time is listed as 4.16 min.
